Screening results from PubChem BioAssay.
D1 allo mod: D1 CRE-luciferase signal change, two-sided – cell-based, HEK293 D1, dopamine EC30, D1 allosteric modulator project, primary screen. 5.9% of 58,000 active. B-score at 10 µM. AID 641, 2007. dopamine EC30 potentiation; actives deviate in either direction;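 active = luminescence count or its row- and column-corrected plate score outside the 99.7% band of the plate's sample wells, on either side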
HEK293 NFkB inh: inhibitors of PMA/ionomycin-induced NF-kB reporter, primary screen, antigen receptor NF-kB inhibitor project, cell-based, HEK-293 luciferase reporter, luminescence; HEK-293 NF-kB luciferase reporter; 0.21% of 62,000 active; inhibition, % at 3 µM;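 active = inhibition above the mean of all tested compounds plus 3 SD, cut at about 40% in these data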;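 also: 0% = stimulated DMSO wells and 100% = 10 µM reference inhibitor 5653914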
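Reagent: PMA plus ionomycin mix as NF-kB-activating stimulus. Assay system: NF-kB luciferase reporter HEK-293 cells. Technique: luminescence from luciferase substrate reagent. Incubation: 1 h compound pre-incubation, 16 h PMA/ionomycin at 37 °C. Benchmarks: DMSO only as uninhibited control, 10 µM reference inhibitor as full inhibition. Repeats: tested once.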
M1 ag: M1 muscarinic receptor agonists, primary screen, CHO-M1 cells, Fluo-4 calcium, agonist mode. Muscarinic acetylcholine receptor M1. Fluo-4 calcium fluorescence; active compounds read high. B-score at 10 µM. 3% of 64,000 active;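 active = fluorescence rise, raw or as B-score row- and column-corrected plate score, outside the 99.7% band of its plate's samples, either direction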
M1 antagonist: antagonists of rat M1 muscarinic receptor; Muscarinic acetylcholine receptor M1 (Rattus norvegicus), P08482; CHO-M1 cells, Fluo-4 calcium, ACh EC80 antagonist mode; active compounds read low; B-score at 10 µM; 3.4% of 64,000 active;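 active = calcium fluorescence response, raw or row-and-column corrected B-score, differing from the plate sample mean either way at a set confidence level, mostly lower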
hDAT+cocaine: changed hDAT dopamine uptake under cocaine IC80, either direction, primary screen, cocaine antagonist project, cell-based, LLC-PK1 hDAT, [14C]-dopamine uptake, MLSMR; B-score at 10 µM; 1.3% of 110,000 active; LLC-PK1 hDAT cells, [14C]-dopamine uptake with cocaine IC80; actives deviate in either direction; Sodium-dependent dopamine transporter (Homo sapiens), Q01959;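 active = Z score or B-score, a plate-position-corrected score, falls beyond the plate's 99.7% confidence bounds, in either direction; inactive = both scores lie inside the 99.7% bounds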;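 also: scored against the spread of the other compound wells on the same plate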
Target sequence (Q01959 whole entry, looked up): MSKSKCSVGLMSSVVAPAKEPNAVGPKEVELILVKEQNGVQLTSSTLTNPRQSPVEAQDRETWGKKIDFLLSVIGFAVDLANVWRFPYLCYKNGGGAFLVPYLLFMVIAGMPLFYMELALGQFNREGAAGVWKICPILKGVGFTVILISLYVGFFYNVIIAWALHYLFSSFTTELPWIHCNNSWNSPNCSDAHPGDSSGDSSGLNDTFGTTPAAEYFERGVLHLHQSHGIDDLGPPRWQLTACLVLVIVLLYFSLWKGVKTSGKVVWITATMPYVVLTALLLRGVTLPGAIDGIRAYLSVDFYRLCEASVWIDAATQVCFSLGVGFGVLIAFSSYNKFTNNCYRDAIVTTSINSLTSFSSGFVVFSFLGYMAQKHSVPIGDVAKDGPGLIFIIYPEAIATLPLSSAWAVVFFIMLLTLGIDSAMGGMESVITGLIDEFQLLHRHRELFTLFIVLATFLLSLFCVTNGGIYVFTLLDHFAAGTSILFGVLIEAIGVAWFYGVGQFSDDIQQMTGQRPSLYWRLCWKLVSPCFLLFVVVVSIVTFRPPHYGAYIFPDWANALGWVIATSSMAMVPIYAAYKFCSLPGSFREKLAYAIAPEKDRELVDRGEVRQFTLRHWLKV
Jurkat tox 60K: cytotoxicity toward Jurkat T cells, primary screen, cytotoxicity control, cell-based, Jurkat E6.1, 60K MLSMR library | 1.2% of 56,000 active | inhibition, % at 4 µM | Jurkat E6.1 viability, ATP luminescence, 48 h;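 active = inhibition above the mean inhibition of all tested compounds plus 3 SD, cut at about 28% in these data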
D1 PAM confirm: D1 receptor positive allosteric modulators, retest, confirmation, cell-based, HEK293 D1, CRE-luciferase, duplicate; AID 642, 2007; luminescence at 10 µM; dopamine EC30 potentiation; active compounds read high; shares compounds with D1 allo mod; 88% of 2,200 active;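 active = luminescence in either of two replicates above the same-plate mean plus 3 SD of the low-dose dopamine control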
D1 ag no DA: D1 receptor agonism without dopamine, confirmation, mechanism study for D1 allosteric modulator project, cell-based, HEK293 D1, CRE-luciferase, secondary assay 1. shares compounds with D1 allo mod. luminescence, no dopamine; active compounds read high. luminescence at 10 µM. 0.8% of 1,900 active. AID 646, 2007; in the data active = luminescence above about 3900
Isoprot counter: alters isoproterenol CRE-luciferase response in HEK293 cells; shares compounds with D1 allo mod; HEK293 D1 CRE-luciferase, isoproterenol EC30 counter-screen; calls only at 10 µM; 63% of 2,200 active; AID 647;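 active = luminescence in either replicate above plate mean of wells with a partly effective reference agonist dose plus 3 SD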;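 also: isoproterenol raises cAMP through native beta-adrenoceptor Gs so signal bypasses D1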
Starred values were filed as active, the others as inactive; i = inactive; x = not tested or not shown; + = active, no number. Most compounds without a hit are left out; they make up all but 7.6% or so of the library.

SMILES | D1 allo mod | HEK293 NFkB inh | M1 ag | M1 antagonist | hDAT+cocaine | Jurkat tox 60K | D1 PAM confirm | D1 ag no DA | Isoprot counter
COc1ccc(C(=O)NCCCc2nc3ccccc3n2Cc2cc(C)ccc2C)cc1OC | x | x | x | x | -0.07 | x | x | x | x
Cc1noc(C)c1S(=O)(=O)NCCCN1CCN(Cc2ccccc2)CC1 | 0.18 | 9 | 0.1 | -2.4 | -0.9 | x | x | x | x
CCOc1ccc(C(=O)OCC(=O)NCc2ccco2)cc1OCC | 7.7* | 3 | -0.31 | 0.059 | 0.63 | -3 | 12216* | 1596 | +
Cc1ccc(NC(=O)C(c2ccc(Cl)cc2)N2CCCCC2)cc1 (stereo not drawn) | x | x | x | x | 0.072 | x | x | x | x
CCCS(=O)(=O)N1CCC(C(=O)NCCN(C)Cc2ccccc2)CC1 | 2.6* | -2 | -1.1 | -0.31 | -1.6 | -8 | 5744 | 1548 | i
CCn1c(=Nc2ccc(N3CCOCC3)cc2)ccc2ccccc21 | x | 6 | x | x | 0.23 | 7 | x | x | x
COc1ccc(CN/C(C)=C(/C#N)C(N)=O)cc1OC | 3.5* | 15 | -0.11 | -0.95 | -0.23 | 0 | 7928* | x | +
CCOC(=O)N1CCC(N2Cc3cccc(C(=O)NC(C)c4ccc5c(c4)OCCO5)c3C2=O)CC1 (stereo not drawn) | 2.4* | 15 | 0.23 | -0.63 | 0.22 | 4 | 8332* | 1632 | i
COc1ccc(CCn2c(N)c(C#N)c3nc4ccccc4nc32)cc1OC | -0.66 | 9 | 0.9 | -1.5 | 0.38 | -2 | x | x | x
CN1CCN(c2nc(-c3ccccc3)c3cc(Cl)ccc3n2)CC1 | 5* | -2 | 1.1 | -1 | 0.88 | -4 | 11380* | 1508 | i
CC(C)OC(=O)C(C#N)c1nc2ccccc2nc1N1CCCC1 (stereo not drawn) | 10* | x | 2.3 | -0.33 | 0.039 | x | 20752* | 1680 | +
CCC(C)(C(=O)NC1CCCCC1)N(C(=O)C1CCC(=O)N1)c1ccccc1 (stereo not drawn) | x | x | x | x | -1.4 | x | x | x | x
CCOc1ccc(N(CC(=O)NCC2CCCO2)S(=O)(=O)c2ccc(OC)c(OC)c2)cc1 (stereo not drawn) | 0.62 | 14 | -0.094 | 0.27 | 0.38 | -12 | x | x | x
Clc1ccc(-n2ncc3c(NCCCn4ccnc4)ncnc32)cc1 | -2.5 | x | -0.14 | 0.077 | 0.5 | x | x | x | x
Cc1ccc(N(CC(=O)Nc2ccc(F)c(Cl)c2)S(=O)(=O)c2c(C)noc2C)cc1 | 0.049 | 7 | 0.34 | 0.048 | 0.72 | -2 | x | x | x
CCCCOc1ccc(C2C3CN(C(=O)OCC)CC=C3C(C#N)=C(N)C2(C#N)C#N)cc1OC (stereo not drawn) | 2.9 | 0 | -0.63 | 0.044 | 0.91 | 5 | x | x | x
Cc1noc(C)c1S(=O)(=O)N(CC(=O)N1CCCCCC1)c1ccc(C(C)C)cc1 | 1.8* | 20 | 0.4 | 0.6 | 0.065 | 4 | 7028 | 1368 | i
O=C(Cn1c(NCCO)nc2ccccc21)c1ccc(Cl)cc1 | 2.2 | 4 | 0.0089 | -0.41 | -0.02 | -7 | x | x | x
CN1CC(=O)N(CC(=O)Nc2ccc(N(C)C)cc2)c2ccccc2C1=O | 0.62 | 15 | -1.1 | 0.47 | 0.1 | x | x | x | x
O=C(Cc1ccccc1)NCC1COc2ccccc2O1 (stereo not drawn) | x | x | x | x | -0.00031 | x | x | x | x
O=C(c1cccnc1)N(Cc1ccccc1)c1ccccc1 | 6.8* | 7 | 0.87 | 1.9 | 0.47 | -6 | 15108* | 1816 | +
CC(=O)C(C)Oc1ccc2c3c(c(=O)oc2c1)CCCC3 (stereo not drawn) | 7.8* | 6 | -0.033 | -1.1 | 0.83 | -1 | 8432* | x | +
OCCNc1ncnc2c1c(-c1ccccc1)c(-c1ccccc1)n2Cc1ccco1 | 5.8* | x | -0.5 | 0.43 | 0.44 | x | 8384* | 1284 | i
